The text below walks through data of ChEMBL document CHEMBL1138386, “Discovery of potent and selective PKC-theta inhibitors” (Bioorg Med Chem Lett, 2007).

Series [1] concerns the target T1, Protein kinase C theta type (Homo sapiens, UniProt Q04759). The series can be described thus: Inhibition of PKCtheta by FP assay. The gist of the method: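 Recombinant PKC-θ, […], in 20 mM Hepes pH 7.6 with 0.1 mM CaCl2, 10 mM MgCl2, 0.01% Chaps, TCEP, Na orthovanadate and protease inhibitor cocktail. Enzyme pre-incubated with compound dilutions for 10 min at rt. Phosphopeptide read by competition FP using fluorescein-labelled phosphopeptide tracer and anti-phosphoserine antibody in quench buffer.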

The next series concerns T-cell. The series can be described thus: Inhibition of IL2 production in […]-stimulated human CD4+ T cells. It counts as functional, cell-based. To be noted: in the assay text read “anti-CD3/anti-CD28” for “anti-CD3/anti-CD8”. Summed up:
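Human CD4+ T cells isolated from whole blood by positive selection. Cells activated through TCR and CD28 with anti-CD3 and anti-CD28 mAbs. 50,000 cells/well exposed to compound dilutions at 0.125% DMSO final, or DMSO alone, overnight at 37 °C. Supernatant IL-2 measured by ELISA after 1:10 dilution.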

The target in a further series is Cytochrome P450 2C9 (Homo sapiens, UniProt P11712). The series can be described thus: Inhibition of CYP2C9. In kind it is ADME.
A further series has as its target Cytochrome P450 2D6 (Homo sapiens, UniProt P10635). Put plainly: Inhibition of CYP2D6. It counts as ADME.
Series [2] has as its target T2, Cytochrome P450 3A4 (Homo sapiens, UniProt P08684). The series can be described thus: Inhibition of CYP3A4 in presence of BFC substrate. It counts as ADME.
Series [3] in a line: Stability in human liver microsomes. In kind it is ADME, Microsome. In general terms: Microsomes from liver hold many membrane-bound enzymes, among them those of drug oxidation.
A short description of series [4]: Permeability across Caco-2 cells from apical to basolateral side. In kind it is ADME, cell-based. To be noted: human, read-out: permeability. For orientation: Passage across Caco-2 layers is used to estimate intestinal permeability.
A short description of series [5]: Permeability across Caco-2 cells from basolateral to apical side. In kind it is ADME, cell-based. Conditions: human, read-out: permeability.
For series [6], the target named is T2, Cytochrome P450 3A4. The series can be described thus: Inhibition of CYP3A4 in presence of BQ substrate. In kind it is ADME.
In series [7] the target is T1, Protein kinase C theta type. The series can be described thus: Inhibition of PKCtheta in presence of 50 uM ATP.
The target is the same in series [8]. Put plainly: Inhibition of PKCtheta in presence of 100 uM ATP.

The structures appear in SMILES notation.

T1 sequence (Q04759 whole entry): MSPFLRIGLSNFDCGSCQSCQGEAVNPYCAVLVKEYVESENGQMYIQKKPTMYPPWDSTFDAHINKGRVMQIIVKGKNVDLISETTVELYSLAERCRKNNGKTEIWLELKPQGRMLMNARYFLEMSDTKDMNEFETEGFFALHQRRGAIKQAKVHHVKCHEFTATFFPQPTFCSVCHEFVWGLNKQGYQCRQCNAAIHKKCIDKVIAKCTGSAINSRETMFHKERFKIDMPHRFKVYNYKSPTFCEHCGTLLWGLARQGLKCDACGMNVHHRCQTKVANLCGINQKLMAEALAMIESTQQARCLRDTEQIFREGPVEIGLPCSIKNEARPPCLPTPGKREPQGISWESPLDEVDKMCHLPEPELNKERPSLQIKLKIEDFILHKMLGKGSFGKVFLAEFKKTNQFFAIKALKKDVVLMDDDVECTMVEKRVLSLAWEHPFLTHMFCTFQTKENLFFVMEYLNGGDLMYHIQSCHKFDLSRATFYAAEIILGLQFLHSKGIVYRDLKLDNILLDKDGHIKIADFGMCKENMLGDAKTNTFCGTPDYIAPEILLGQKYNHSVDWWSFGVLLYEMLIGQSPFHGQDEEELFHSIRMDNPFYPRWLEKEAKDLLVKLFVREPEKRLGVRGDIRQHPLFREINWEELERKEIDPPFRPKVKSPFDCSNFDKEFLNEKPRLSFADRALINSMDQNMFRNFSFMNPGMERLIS
Sequence of Cytochrome P450 2C9 (P11712 whole entry): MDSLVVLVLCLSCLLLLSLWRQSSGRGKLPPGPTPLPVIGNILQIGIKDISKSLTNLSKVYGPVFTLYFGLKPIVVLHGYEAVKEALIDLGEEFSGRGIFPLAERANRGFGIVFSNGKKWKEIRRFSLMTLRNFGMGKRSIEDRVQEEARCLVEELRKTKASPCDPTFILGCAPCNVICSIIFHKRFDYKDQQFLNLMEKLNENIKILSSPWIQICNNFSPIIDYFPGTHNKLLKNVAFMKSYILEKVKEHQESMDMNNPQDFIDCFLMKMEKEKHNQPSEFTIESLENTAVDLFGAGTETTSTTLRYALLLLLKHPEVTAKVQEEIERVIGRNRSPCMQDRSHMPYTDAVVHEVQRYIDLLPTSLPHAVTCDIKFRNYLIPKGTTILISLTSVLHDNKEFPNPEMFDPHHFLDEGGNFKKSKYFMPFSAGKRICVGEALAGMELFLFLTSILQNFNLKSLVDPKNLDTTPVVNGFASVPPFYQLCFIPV
T2 sequence (P08684 whole entry): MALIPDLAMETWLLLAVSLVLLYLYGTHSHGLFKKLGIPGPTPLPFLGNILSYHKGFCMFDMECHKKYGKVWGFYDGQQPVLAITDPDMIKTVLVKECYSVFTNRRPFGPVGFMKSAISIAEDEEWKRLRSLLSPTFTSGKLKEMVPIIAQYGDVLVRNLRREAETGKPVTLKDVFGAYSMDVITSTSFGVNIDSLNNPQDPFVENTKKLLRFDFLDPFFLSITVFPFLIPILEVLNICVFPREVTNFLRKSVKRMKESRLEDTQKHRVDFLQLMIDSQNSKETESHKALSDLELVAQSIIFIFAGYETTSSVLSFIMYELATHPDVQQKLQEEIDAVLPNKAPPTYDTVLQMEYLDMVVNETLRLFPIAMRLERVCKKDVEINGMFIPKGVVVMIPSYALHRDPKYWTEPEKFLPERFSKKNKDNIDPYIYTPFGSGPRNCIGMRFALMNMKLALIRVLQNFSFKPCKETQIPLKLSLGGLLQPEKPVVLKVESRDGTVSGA
Sequence of Cytochrome P450 2D6 (P10635 whole entry): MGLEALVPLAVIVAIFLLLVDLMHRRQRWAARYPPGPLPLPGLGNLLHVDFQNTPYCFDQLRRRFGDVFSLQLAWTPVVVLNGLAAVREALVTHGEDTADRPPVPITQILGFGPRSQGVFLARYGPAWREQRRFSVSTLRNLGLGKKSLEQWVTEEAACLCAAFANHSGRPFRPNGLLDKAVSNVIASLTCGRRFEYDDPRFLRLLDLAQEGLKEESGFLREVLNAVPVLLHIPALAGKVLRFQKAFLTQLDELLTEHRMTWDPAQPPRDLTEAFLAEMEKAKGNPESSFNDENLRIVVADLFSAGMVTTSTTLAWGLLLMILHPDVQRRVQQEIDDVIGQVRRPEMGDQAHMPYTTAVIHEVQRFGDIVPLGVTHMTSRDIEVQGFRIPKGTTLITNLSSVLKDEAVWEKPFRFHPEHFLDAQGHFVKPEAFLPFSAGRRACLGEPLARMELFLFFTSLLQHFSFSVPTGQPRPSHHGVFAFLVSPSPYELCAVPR

`NCCCCCNc1nc(NCc2ccccc2Cl)ncc1[N+](=O)[O-]` returned an IC50 in series [1] of 450 nM.
Take `NCCCCCCCNc1nc(NCc2ccccc2Cl)ncc1[N+](=O)[O-]`: the IC50 in [1] is 110 nM.
In series [1], `NCc1ccc(CNc2nc(NCc3ccccc3Cl)ncc2[N+](=O)[O-])cc1` gave an IC50 of 160 nM.
The compound `NCC1CCC(CNc2nc(NCc3ccc(Cl)cc3)ncc2[N+](=O)[O-])CC1` (stereo unspecified) returned an IC50 in [1] of 170 nM.
For `NCc1cccc(CNc2nc(NCc3ccccc3Cl)ncc2[N+](=O)[O-])c1`, in series [1], inhibition was half-maximal at 200 nM (IC50).
Still for that read-out and setting: then `NCC1CCC(CNc2nc(NCCCc3ccccc3)ncc2[N+](=O)[O-])CC1` (stereo unspecified), with 270 nM; and `COc1ccccc1CNc1ncc([N+](=O)[O-])c(NCC2CCC(CN)CC2)n1` (stereo unspecified), with 17 nM; and `NCC1CCCC(CNc2nc(NCc3ccccc3Cl)ncc2[N+](=O)[O-])C1` (stereo unspecified), with 3 nM.
Consider `NCC1CCC(CNc2nc(NCCc3ccccc3)ncc2[N+](=O)[O-])CC1` (stereo unspecified), for which, in series [1], the IC50 was 94 nM.
Same read-out and setting: the same measure for `Cc1cccc(CNc2ncc([N+](=O)[O-])c(NCC3CCC(CN)CC3)n2)c1` (stereo unspecified): 39 nM; for `NCC1CCC(CNc2nc(NCc3ccccc3C(F)F)ncc2[N+](=O)[O-])CC1` (stereo unspecified): 15 nM; for `NCC1CCC(CNc2nc(NCc3ccc(Cl)cc3Cl)ncc2[N+](=O)[O-])CC1` (stereo unspecified): 27 nM.
With `NCCCNc1nc(NCc2ccccc2Cl)ncc1[N+](=O)[O-]`, the IC50 in series [1] is over 10000 nM.
The same measure, in the same setting: then `NCC1CCC(CNc2nc(NCc3ccc(F)cc3F)ncc2[N+](=O)[O-])CC1` (stereo unspecified), with 100 nM.
Regarding `CSc1ccccc1CNc1ncc([N+](=O)[O-])c(NCC2CCC(CN)CC2)n1` (stereo unspecified), the IC50 was 5 nM in series [1]; 140 nM in the series with T-cell; 1400 nM at Cytochrome P450 2C9; 4700 nM against Cytochrome P450 2D6; 6900 nM at Cytochrome P450 3A4 [2]; over 30000 nM on Cytochrome P450 3A4 [6]. The half-life in series [3] stood at 65 min. The Papp A→B in series [4] turned out to be 1.6 ×10⁻⁶ cm/s. For the same compound, the Papp B→A in series [5] was found to be 1.9 ×10⁻⁶ cm/s.
Turning to `O=[N+]([O-])c1cnc(NCc2ccccc2Cl)nc1NCC1CCNCC1`, the IC50 in series [1] was 90 nM; in the series on T-cell, 720 nM; on Cytochrome P450 2C9, 17600 nM; against Cytochrome P450 2D6, over 30000 nM; on Cytochrome P450 3A4 [2] it was 28000 nM; on Cytochrome P450 3A4 [6] it was over 30000 nM. In [3], the half-life is 66 min. The Papp A→B in series [4] turned out to be 8.1 ×10⁻⁶ cm/s. The Papp B→A in series [5] came out at 10.6 ×10⁻⁶ cm/s.
`O=[N+]([O-])c1cnc(NCc2ccccc2Cl)nc1NCC1CCCCC1` gave an IC50 in [1] of over 10000 nM.
The same measure, in the same setting: the same measure for `NC[C@H]1CC[C@H](CNc2nc(NCc3ccccc3Cl)ncc2[N+](=O)[O-])CC1`: 29 nM; for `NCC1CCC(CNc2nc(N[C@H]3CCc4ccccc43)ncc2[N+](=O)[O-])CC1` (stereo partly specified): 4400 nM; for `NCC1CCC(CNc2nc(NCc3ccccc3C(F)(F)F)ncc2[N+](=O)[O-])CC1` (stereo unspecified): 12 nM.
As for `NCC1CCC(CNc2nc(NCc3ccccc3)ncc2[N+](=O)[O-])CC1` (stereo unspecified), the IC50 in [1] was determined as 500 nM.
`C[C@@H](Nc1ncc([N+](=O)[O-])c(NCC2CCC(CN)CC2)n1)c1ccccc1` (stereo partly specified) registered an IC50 in series [1] of 5700 nM.
For the compound `COc1ccc(CNc2ncc([N+](=O)[O-])c(NCC3CCC(CN)CC3)n2)cc1` (stereo unspecified), half-maximal inhibition in series [1] (IC50) was put at 12000 nM.
On the same count and under the same terms, the same measure for `NCC1CCC(CNc2nc(NC(=O)c3ccccc3Br)ncc2[N+](=O)[O-])CC1` (stereo unspecified): 2200 nM; for `CC(=O)NCC1CCC(CNc2nc(NCc3ccccc3Cl)ncc2[N+](=O)[O-])CC1` (stereo unspecified): over 10000 nM.
`NCC1CCC(CNc2nc(NCc3ccccc3Br)ncc2[N+](=O)[O-])CC1` (stereo unspecified) had an IC50 in [1] of 5 nM.
The compound `NCC1CCC(CNc2nc(N[C@@H]3CCc4ccccc43)ncc2[N+](=O)[O-])CC1` (stereo partly specified) gave an IC50 in series [1] of 460 nM.
Same read-out and setting: the same measure for `NCC1CCC(CNc2nc(NCc3cccc(F)c3)ncc2[N+](=O)[O-])CC1` (stereo unspecified): 83 nM.
Take `Cc1ccccc1CNc1ncc([N+](=O)[O-])c(NCC2CCC(CN)CC2)n1` (stereo unspecified): in series [1], the IC50 was 34 nM.
Same read-out and setting: then `COc1cc(CNc2ncc([N+](=O)[O-])c(NCC3CCC(CN)CC3)n2)cc(OC)c1` (stereo unspecified), with 1500 nM; and `NCC1CCC(CNc2nc(NCCc3ccccc3F)ncc2[N+](=O)[O-])CC1` (stereo unspecified), with 130 nM; and `Cc1cccc(CNc2ncc([N+](=O)[O-])c(NCC3CCC(CN)CC3)n2)c1C` (stereo unspecified), with 13 nM.
The compound `NCC1CCC(CNc2nc(NCc3ccccc3[N+](=O)[O-])ncc2[N+](=O)[O-])CC1` (stereo unspecified) yielded an IC50 in series [1] of 11 nM.
The same measure, in the same setting: the same measure for `NCC1CCC(CNc2nc(NCc3cc(Cl)ccc3Cl)ncc2[N+](=O)[O-])CC1` (stereo unspecified): 7 nM; for `NCC1CCC(CNc2nc(Nc3cccc(Cl)c3)ncc2[N+](=O)[O-])CC1` (stereo unspecified): 60 nM.
Still for that read-out and setting: then `NCC1CCC(CNc2nc(NCc3ccccc3F)ncc2[N+](=O)[O-])CC1` (stereo unspecified), with 48 nM.
The compound `NCC1CCC(CNc2nc(Nc3cc(Cl)cc(Cl)c3)ncc2C(F)(F)F)CC1` (stereo unspecified) gave an IC50 in [1] of 4200 nM.
Turning to `NCC1CCC(CNc2nc(NCc3ccccc3Cl)ncc2[N+](=O)[O-])CC1` (stereo unspecified), the concentration for half-maximal inhibition (IC50) in series [1] is 46 nM; in series [7], 290 nM; in series [8], 630 nM; in the series on T-cell, 84 nM; at Cytochrome P450 2C9, 1000 nM; against Cytochrome P450 2D6, 4300 nM. Also, the IC50 at Cytochrome P450 3A4 [2] stood at 700 nM; on Cytochrome P450 3A4 [6] it was 1400 nM. Further, in series [3], the half-life is 48 min. The Papp A→B in [4] was 4 ×10⁻⁶ cm/s. Further, the Papp B→A in series [5] worked out at 6.9 ×10⁻⁶ cm/s.
In series [1], `NCC1CCC(CNc2nc(NCCc3ccc(F)cc3)ncc2[N+](=O)[O-])CC1` (stereo unspecified) came in with an IC50 of 77 nM.
The same measure, in the same setting: the same measure for `COc1cccc(CNc2ncc([N+](=O)[O-])c(NCC3CCC(CN)CC3)n2)c1` (stereo unspecified): 210 nM.
Regarding `CN(C)CC1CCC(CNc2nc(NCc3ccccc3Cl)ncc2[N+](=O)[O-])CC1` (stereo unspecified), the IC50 in [1] stood at 54 nM; in the series on T-cell, 190 nM; against Cytochrome P450 2C9 it was 8400 nM; against Cytochrome P450 2D6 it was 1700 nM; at Cytochrome P450 3A4 [2], 1700 nM; on Cytochrome P450 3A4 [6], 13000 nM. This compound also gave a half-life in [3] of 40 min. Further, the Papp A→B in series [4] was 10.6 ×10⁻⁶ cm/s. The Papp B→A in series [5] was determined as 10.2 ×10⁻⁶ cm/s.
As to `NCC1CCC(CNc2nc(NCc3cc(F)ccc3F)ncc2[N+](=O)[O-])CC1` (stereo unspecified), in series [1], 35 nM corresponded to half-maximal inhibition (IC50).
On the same count and under the same terms, the same measure for `NCC1CCC(CNc2nc(NCc3cccc(Cl)c3Cl)ncc2[N+](=O)[O-])CC1` (stereo unspecified): 8 nM; for `NCC1CCC(CNc2nc(NCc3cccc(F)c3F)ncc2[N+](=O)[O-])CC1` (stereo unspecified): 22 nM; for `C[C@H](Nc1ncc([N+](=O)[O-])c(NCC2CCC(CN)CC2)n1)c1ccccc1` (stereo partly specified): 3700 nM.
The same measure, in the same setting: the same measure for `NCC1CCC(CNc2nc(NC3Cc4ccccc4C3)ncc2[N+](=O)[O-])CC1` (stereo unspecified): 31 nM; for `Cc1c(Cl)cccc1CNc1ncc([N+](=O)[O-])c(NCC2CCC(CN)CC2)n1` (stereo unspecified): 46 nM.
Still for that read-out and setting: then `NCC1CCC(CNc2nc(NCCCCc3ccccc3)ncc2[N+](=O)[O-])CC1` (stereo unspecified), with 90 nM; and `NCC1CCC(CNc2nc(NCc3cccc(Cl)c3)ncc2[N+](=O)[O-])CC1` (stereo unspecified), with 85 nM.
Compound `NCC1CCC(CNc2nc(NCc3ccc(F)cc3)ncc2[N+](=O)[O-])CC1` (stereo unspecified) came in with an IC50 in series [1] of 210 nM.
Compound `NC[C@H]1CC[C@@H](CNc2nc(NCc3ccccc3Cl)ncc2[N+](=O)[O-])CC1` displayed an IC50 in series [1] of 18 nM.
On the same count and under the same terms, then `Cc1ccc(C)c(CNc2ncc([N+](=O)[O-])c(NCC3CCC(CN)CC3)n2)c1` (stereo unspecified), with 910 nM; and `NCC1CCC(CNc2nc(NCc3cc(Cl)cc(Cl)c3)ncc2[N+](=O)[O-])CC1` (stereo unspecified), with 400 nM; and `NCC1CCC(CNc2nc(NCc3ccccc3SC(F)(F)F)ncc2[N+](=O)[O-])CC1` (stereo unspecified), with 6 nM.
The same measure, in the same setting: then `NCC1CCC(CNc2nc(Nc3cc(Cl)cc(Cl)c3)ncc2[N+](=O)[O-])CC1` (stereo unspecified), with 680 nM.
On to `CC(C)(Nc1ncc([N+](=O)[O-])c(NCC2CCC(CN)CC2)n1)c1ccccc1` (stereo unspecified), for which half-maximal inhibition in series [1] (IC50) was put at 2500 nM.
As to `NCC1CCC(CNc2nc(Nc3cccc(Cl)c3)ncc2C(F)(F)F)CC1` (stereo unspecified), the IC50 in [1] was found to be 640 nM.
On the same count and under the same terms, the same measure for `Cc1ccccc1CCNc1ncc([N+](=O)[O-])c(NCC2CCC(CN)CC2)n1` (stereo unspecified): 180 nM; for `NCC1CCC(CNc2nc(NCCc3cccc(F)c3)ncc2[N+](=O)[O-])CC1` (stereo unspecified): 54 nM; for `NCC1CCC(CNc2nc(NCc3c(F)cccc3F)ncc2[N+](=O)[O-])CC1` (stereo unspecified): 42 nM.
On the same count and under the same terms, then `NCC1CCC(CNc2nc(NCc3ccccc3OC(F)(F)F)ncc2[N+](=O)[O-])CC1` (stereo unspecified), with 18 nM.
Still for that read-out and setting: then `NCC1CCC(CNc2nc(NCc3ccccc3-c3ccccc3)ncc2[N+](=O)[O-])CC1` (stereo unspecified), with 39 nM.

In general, IC50 refers to the concentration that inhibits the measured activity by half. In general, half-life refers to the time in which the quantity being followed falls by half. A low value points to rapid decline.
